What all share (assay type): cell-based
Test [1] is described as follows: Displacement of [3H]diprenorphine from chimeric rat mu opioid receptor (1-150)/kappa opioid receptor (142-380) expressed in HEK293 cells. A digest of the protocol: (§1)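 Whole-cell binding: HEK-293 cells transiently transfected (calcium phosphate, 10–20 µg pcDNA) with wild-type, point-mutant or chimeric receptor, harvested 48–72 h later, washed and resuspended in 25 mM HEPES pH 7.4. Incubated with [3H]-diprenorphine, room temperature, 90 min. Separation by filtration on PEI-presoaked GF/C filters, scintillation counting. Nonspecific binding with 100 µM naloxone, norBNI or salvinorin A. Triplicates, nonlinear regression.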

The nature of test [2]: Displacement of [3H]diprenorphine from chimeric rat kappa opioid receptor (1-141)/mouse delta opioid receptor (132-372) expressed in HEK293 cells. A digest of the protocol:
as §1

For test [3], the target named is Mu-type opioid receptor (Rattus norvegicus, UniProt P33535, W318A). As to the kind of experiment: Displacement of [3H]diprenorphine from rat mu opioid receptor W318A mutant expressed in HEK293 cells. A digest of the protocol: as §1
Mu-type opioid receptor (Rattus norvegicus, UniProt P33535, W318A), sequence (P33535 whole entry W318A): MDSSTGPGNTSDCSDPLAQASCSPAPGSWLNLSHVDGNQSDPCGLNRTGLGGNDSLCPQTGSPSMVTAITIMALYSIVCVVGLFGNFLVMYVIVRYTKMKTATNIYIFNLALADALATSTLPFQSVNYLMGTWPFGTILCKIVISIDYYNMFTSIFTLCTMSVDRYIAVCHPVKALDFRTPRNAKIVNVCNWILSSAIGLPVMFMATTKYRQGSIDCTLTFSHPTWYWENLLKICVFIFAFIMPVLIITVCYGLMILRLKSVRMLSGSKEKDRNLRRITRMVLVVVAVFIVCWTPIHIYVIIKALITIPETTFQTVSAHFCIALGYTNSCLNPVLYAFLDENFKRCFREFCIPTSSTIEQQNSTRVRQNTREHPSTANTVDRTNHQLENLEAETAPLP
A short description of test [4]: Displacement of [3H]diprenorphine from chimeric rat mu opioid receptor (1-233)/kappa opioid receptor (228-380) expressed in HEK293 cells. A digest of the protocol:
as §1

The nature of test [5]: Displacement of [3H]diprenorphine from chimeric rat kappa opioid receptor (1-141)/mu opioid receptor (151-398) expressed in HEK293 cells. A digest of the protocol:
as §1
A general note: In a radioligand displacement assay an active substance lowers the binding of a labelled ligand.

Test [6] concerns the target Kappa-type opioid receptor (Rattus norvegicus, UniProt P34975). As to the kind of experiment: Displacement of [3H]diprenorphine from rat kappa opioid receptor expressed in HEK293 cells. A digest of the protocol: as §1
Test [7] has as its target Mu-type opioid receptor (Rattus norvegicus, UniProt P33535). Nature of the test: Displacement of [3H]diprenorphine from rat mu opioid receptor expressed in HEK293 cells. The essentials:
as §1

Test [8] in a line: Displacement of [3H]diprenorphine from chimeric rat kappa opioid receptor (1-227)/mu opioid receptor (234-398) expressed in HEK293 cells. A digest of the protocol:
as §1

Test [9] is described as follows: Displacement of [3H]diprenorphine from chimeric rat mu opioid receptor (1-150)/kappa opioid receptor (142-227)/mu opioid receptor (234-398) expressed in HEK293 cells. The essentials: as §1
Test [10] is described as follows: Displacement of [3H]diprenorphine from chimeric rat kappa opioid receptor (1-141)/mu opioid receptor (151-233)/kappa opioid receptor (228-380) expressed in HEK293 cells. The essentials:
as §1

Test [11] can be described thus: Displacement of [3H]diprenorphine from chimeric rat kappa opioid receptor (1-227)/mouse delta opioid receptor (215-372) expressed in HEK293 cells. A digest of the protocol: as §1
Test [12] has as its target Kappa-type opioid receptor (Rattus norvegicus, UniProt P34975, Y313A). Nature of the test: Displacement of [3H]diprenorphine from rat kappa opioid receptor Y313A mutant expressed in HEK293 cells. A digest of the protocol:
as §1

Kappa-type opioid receptor (Rattus norvegicus, UniProt P34975, Y313A), sequence (P34975 whole entry Y313A): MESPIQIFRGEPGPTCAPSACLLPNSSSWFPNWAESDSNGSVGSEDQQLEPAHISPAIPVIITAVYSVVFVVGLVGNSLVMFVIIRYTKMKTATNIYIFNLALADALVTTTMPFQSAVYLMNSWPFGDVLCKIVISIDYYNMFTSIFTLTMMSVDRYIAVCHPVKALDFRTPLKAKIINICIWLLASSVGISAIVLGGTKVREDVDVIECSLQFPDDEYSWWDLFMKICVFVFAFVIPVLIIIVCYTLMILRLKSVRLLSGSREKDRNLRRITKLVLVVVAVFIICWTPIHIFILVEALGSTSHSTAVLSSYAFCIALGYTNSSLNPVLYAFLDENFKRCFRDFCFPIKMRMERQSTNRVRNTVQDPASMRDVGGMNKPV
Kappa-type opioid receptor (Rattus norvegicus, UniProt P34975), sequence (P34975 whole entry): as the sequence (P34975 whole entry Y313A) above, with A313Y counted along it
Mu-type opioid receptor (Rattus norvegicus, UniProt P33535), sequence (P33535 whole entry): as the sequence (P33535 whole entry W318A) above, with A318W counted along it

Take `COC(=O)[C@@H]1C[C@H](C(=O)c2ccccc2)C(=O)[C@H]2[C@@]1(C)CC[C@H]1C(=O)O[C@H](c3ccoc3)C[C@]21C`: the Ki in test [1] is 4.11 µM; in [2], more than 10 µM; in test [3], 426 nM; in [4] it was 2310 nM; in test [5], 1610 nM; in test [6] it was 1380 nM. The Ki in [7] turned out to be 245 nM; in [8] it was 9.4 µM; in [9] it was 615 nM; in [10], 8.32 µM; in [11], 450 nM; in test [12], 3.87 µM.

Consider `COC(=O)[C@@H]1C[C@H](OC(C)=O)C(=O)[C@H]2[C@@]1(C)CC[C@H]1C(=O)O[C@H](c3ccoc3)C[C@]21C` [SALVINORIN A], for which the Ki in test [9] worked out at 458 nM; in test [10], 0.522 µM.

One may read the Ki as the equilibrium dissociation constant of an inhibitor or competing ligand from its target. A high value points to a looser hold on the target.

These data come from ChEMBL document CHEMBL1142277, “Toward a structure-based model of salvinorin A recognition of the kappa-opioid receptor” (J Med Chem, 2008).
